Sampled rows, rich in hits. Any-hit rate of the full collection: about 4.9%.
STAT3 activator – activators of IL-6 induced STAT3 signaling | U3A cells, IL-6 STAT3-luciferase reporter, luminescence; 100% = signal with IL-6 EC80 alone | activation (% of control), % at 5.6 µM | 190,000 compounds, 0.91% hits | AID 871;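 active = activation above the screen-wide mean of compound activation plus 3 SD, cut at about 130% in these data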
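Material: STAT3-luciferase reporter U3A cells; Probe or stimulus: IL-6 (33 ng/mL); Incubation: compound pre-incubation 1 h before IL-6, then 6 h stimulation at 37 °C; Technique: luminescence from STAT3-driven luciferase reporter; Evaluation: % activation versus median of IL-6-stimulated wells; Controls: IL-6-only high control.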
STAT1 act – increases IFN-gamma driven STAT1 reporter signal; NIH 3T3 STAT1-luciferase reporter, luminescence; 100% = IFN-gamma alone, no compound; activation (% of control), % at 5.5 µM; 200,000 compounds, 2.6% hits; AID 932;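 active = activation above the screen-wide mean activation plus 3 SD, cut at about 130% in these data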
FLuc stim CS – affects firefly luciferase, flagging false hits in luciferase stimulation screens; P08659; ATPlite luciferase biochemical, luminescence, 10 min; 0 = ATP-free wells, 1 = DMSO control; activation factor at 10 µM; 200,000 tested, under 10 active;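 active = luciferase activation factor, scaled between plate controls, of at least 2 with compound at 10 µM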
Target sequence (P08659 whole entry, looked up): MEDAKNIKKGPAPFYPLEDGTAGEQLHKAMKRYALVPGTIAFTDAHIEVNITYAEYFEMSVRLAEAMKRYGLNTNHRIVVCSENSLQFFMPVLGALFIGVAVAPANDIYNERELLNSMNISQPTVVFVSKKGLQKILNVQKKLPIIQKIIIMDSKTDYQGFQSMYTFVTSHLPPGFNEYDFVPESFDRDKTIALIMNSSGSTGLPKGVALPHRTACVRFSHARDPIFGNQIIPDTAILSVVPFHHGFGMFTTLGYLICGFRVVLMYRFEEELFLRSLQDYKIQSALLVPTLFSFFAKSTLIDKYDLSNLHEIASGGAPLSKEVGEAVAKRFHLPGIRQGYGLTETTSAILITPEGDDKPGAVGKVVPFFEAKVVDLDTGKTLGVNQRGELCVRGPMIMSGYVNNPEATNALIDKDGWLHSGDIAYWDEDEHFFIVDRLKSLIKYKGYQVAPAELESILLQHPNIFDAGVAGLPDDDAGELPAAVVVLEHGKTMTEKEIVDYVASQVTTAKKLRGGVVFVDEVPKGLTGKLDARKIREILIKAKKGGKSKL
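assay system = Luciferase/luciferin detection reagent, cell-free biochemical luciferase assay | also added = ATP substrate | times = 10 min post-reagent at room temperature | measured by = luminescence from luciferase reaction | measure = luciferase activation, seen as luminescence increase over controls | benchmarks = low control with PBS replacing ATP, high control enzyme plus ATP without compound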
STAT1 inh – inhibitors of IFN-gamma induced STAT1 signaling; 200,000 compounds, 0.35% hits; AID 920; NIH 3T3 STAT1-luciferase reporter, luminescence; inhibition, % at 5.5 µM;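 active = inhibition above a set limit, the mean inhibition across all tested compounds plus 3 SD, cut at about 34% in these data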
FLuc inhib CS – counter-screen for luciferase assay inhibitors: firefly luciferase inhibition; 200,000 compounds, 1.5% hits; inhibition, % at 10 µM; AID 1006; ATPLite firefly luciferase biochemical luminescence, 10 min;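 active = inhibition above about 50% when tested at 10 µM, limit read from the data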
STAT3 inh-1 – STAT3 signaling inhibition; U3A cells, IL-6 STAT3-luciferase reporter, luminescence; host cell line lacks STAT1; inhibition, % at 5.5 µM; 190,000 compounds, 0.89% hits;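 active = inhibition above the mean inhibition across all screened compounds plus 3 SD, cut at about 44% in these data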
STAT3 inh-2 – STAT3 inhibition, confirmation assay; shares compounds with STAT3 inh-1; U3A cells, IL-6 STAT3 luciferase reporter, luminescence; cell line lacks STAT1; inhibition, % at 5.7 µM; 1,200 compounds, 45% hits; AID 1265;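 active = inhibition above the hit cutoff computed for the primary STAT3 screen, cut at about 44% in these data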
NFkB inh STAT3ct – counter-screen for STAT3 inhibitors: NF-kappaB inhibition; HEK293T NF-kB luciferase reporter, TNF-alpha induced; 1,200 compounds, 36% hits; shares compounds with STAT3 inh-1; inhibition, % at 5.7 µM;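 active = inhibition above the mean of solvent-only control wells plus 3 SD, cutoff set per campaign, cut at about 13% in these data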
STAT1 inh STAT3c – STAT1 inhibition in STAT3 inhibitor counter-screen | shares compounds with STAT3 inh-1 | NIH 3T3 STAT1-luciferase reporter, IFN-gamma induced, luminescence | inhibition, % at 5.7 µM | 1,200 compounds, 27% hits;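 active = inhibition above the mean plus 3 SD of solvent-only control wells, limit set per screening run, cut at about 16% in these data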
Numbers stand for hits; . = inactive; / = no result given.

SMILES	STAT3 activator	STAT1 act	FLuc stim CS	STAT1 inh	FLuc inhib CS	STAT3 inh-1	others
O=C(c1cccc2ccccc12)C1CCCN(C2CCC2)C1 (centres undefined)	.	.	.	.	.	.
CCn1nc(-c2cccs2)nc2c(=O)n(C)c(=O)nc1-2	/	/	.	/	.	/
CN(C)C(=O)Oc1ccc(-c2cn3cc(Cl)ccc3n2)cc1	.	141	.	.	86	.
CC(=O)Nc1ccccc1C(=O)OCc1ccccc1F	.	145	.	.	.	.
CN1CCN(C(=O)COc2ccc(N(C)S(=O)(=O)c3ccc(F)cc3)cc2)CC1	.	.	.	.	.	.
Cc1nc(Cl)sc1C(=O)Nc1ccc2ccccc2c1	.	134	.	.	.	.
Nc1ccccc1C(=O)OCC(=O)Nc1ccc(Br)cc1F	.	.	.	.	.	.
CC1CCN(CC(=O)c2ccc3c(c2)OCCO3)CC1	.	139	.	.	.	.
CN(C)C(=O)Oc1ccc(-c2cn3cc(C(F)(F)F)ccc3n2)cc1	.	138	.	.	54	.
N=c1c2c(n(Cc3ccc(Cl)cc3Cl)c3c1CCC3)CCCC2	.	.	.	.	.	51
CN(C)c1ccc(/C=C/c2cc[n+](C)c3ccccc23)cc1	.	.	.	.	.	72
CN(C)C(=O)Oc1c(Cl)cc(Cl)c2ccccc12	.	.	.	.	.	.
Cc1cc(C(=O)CS(=O)(=O)c2ccc(F)cc2)cc(C)c1OC(=O)N(C)C	.	.	.	.	63	.
c1ccc2c(CNC3CCCCC3)c[nH]c2c1	137	.	.	.	.	.
Nc1ccc(N=Nc2ccccc2)cc1	.	144	.	.	.	.
CCN1CCN(c2nc3ccccc3s2)CC1	.	.	.	.	.	.
Cc1ccc(-c2nc3ccc(Cl)cc3n2OC(=O)N(C)C)cc1	.	.	.	.	.	.
Cc1ccc(C(C)C)c(OCC#CCN2CCCC2)c1	.	.	.	.	.	.
O=C(/C=C/c1ccccc1)c1c(O)n(CCc2ccccc2)c(=O)[nH]c1=O	.	.	.	.	.	.
CCn1nc(/C=C/c2ccccc2)nc2c(=O)n(C)c(=O)nc1-2	.	.	.	86	.	74
COc1cc(/C=C/C(=O)c2c(O)n(CCc3ccccc3)c(=O)[nH]c2=O)ccc1O	.	.	.	.	56	.
CC(=O)c1cn(Cc2ccccc2C#N)c2ccccc12	.	.	.	.	.	66	STAT3 inh-2=75;NFkB inh STAT3ct=29;STAT1 inh STAT3c=21
Clc1ccc(C(c2ccccc2)c2ncc[nH]2)cc1 (centres undefined)	.	.	.	.	.	.
CN1CCN(Cc2cc(C(C)(C)C)c(O)c(C(C)(C)C)c2)CC1	.	.	.	.	.	.
CCOP(=O)(Cc1cc(C#N)oc1C)OCC	.	.	.	.	.	.
SMILES	STAT3 activator	STAT1 act	FLuc stim CS	STAT1 inh	FLuc inhib CS	STAT3 inh-1	others
Cn1c(CN2CCN(C(=O)COc3ccccc3)CC2)nc2cc([N+](=O)[O-])ccc21	.	.	.	.	.	.
CC(C)(C)c1cc([N+](=O)[O-])cc(C(C)(C)C)c1O	.	.	.	59	.	60
COc1cccc(N2C(=O)NC(=O)/C(=C/c3ccc4c(c3)Cc3ccccc3-4)C2=O)c1	.	131	.	.	.	.
C[C@@H]1O[C@@H](O[C@H]2C[C@@H](O)[C@]3(CO)[C@H]4[C@H](O)C[C@]5(C)[C@@H](C6COC(=O)C6)CC[C@]5(O)[C@@H]4CC[C@]3(O)C2)[C@H](O)[C@H](O)[C@H]1O (some centres undefined)	.	.	.	.	.	56	STAT3 inh-2=.;NFkB inh STAT3ct=.;STAT1 inh STAT3c=.
COc1ccc(-c2nc3ccccc3c(=O)n2-c2cccnc2)cc1	.	.	.	.	.	.
CCN1/C(=C\C=C\C2=[N+](CC)c3ccccc3C2(C)C)C(C)(C)c2ccccc21	.	.	.	56	.	100
O=C(O)CSC(=S)N1CC2CC(C1)c1cccc(=O)n1C2 (centres undefined)	.	.	.	.	.	.
CC1(C)CN=C(Nc2nc3ccccc3s2)S1	.	136	.	.	.	.
COC(=O)C(O)(c1ccc(NC(=O)NC2CCCCC2)cc1)C(F)(F)F (centres undefined)	.	144	.	.	.	.
CC(=O)O[C@@H]1[C@H]2CC[C@@H]3[C@]1(C[C@@H](OC(C)=O)[C@@]1(O)C([C@@H]4O[C@@H]4C1(C)C)[C@]3(C)O)C[C@@]2(C)O (some centres undefined)	.	.	.	.	.	.
CC(C(=O)c1c[nH]c2ccccc12)N1CCc2ccccc2C1 (centres undefined)	134	.	.	.	.	.
O=C(CCS(=O)(=O)c1ccc(Br)cc1)N1CCC2(CC1)OCCO2	.	.	.	48	.	.
CCNc1nc(Cl)nc(NC(C)C)n1	.	.	.	.	.	.
COc1cc(/C=C2/C(=O)NC(=O)N(c3ccccc3)C2=O)ccc1O	.	.	.	.	.	.
O=C(NC(Cc1cnc[nH]1)C(=O)O)c1ccccc1 (centres undefined)	.	.	.	.	.	.
CCCC12CN3CCN(CC(C3)/C1=N\NC(=O)c1ccncc1)C2	.	.	.	.	.	.
O=C1C=Cc2ccccc2C1=O	141	.	.	.	.	.
CN(C)C(=O)Oc1cccc(-c2cn3cc(Cl)ccc3n2)c1	.	.	.	.	75	.
O=C(Nc1ccc2ccccc2c1)c1nn(C23CC4CC(CC(C4)C2)C3)cc1Br	.	.	.	.	.	.
CCC(=NCCc1c[nH]c2ccccc12)c1c(O)n(C)c(=O)n(C)c1=O	.	.	.	.	.	44	STAT3 inh-2=47;NFkB inh STAT3ct=.;STAT1 inh STAT3c=20
COc1ccc(-c2nc3ccccc3c(=O)o2)cc1	.	.	.	.	55	.
CC1CCCN(CC(=O)c2ccc(Cl)c(Cl)c2)C1 (centres undefined)	.	.	.	.	.	.
CN1Cc2c(c(C#N)c(N)n(C)c2=S)CC1(C)C	.	.	.	.	.	.
CCOC(=O)C1CCCN(c2ccc([N+](=O)[O-])c3nonc23)C1 (centres undefined)	.	.	.	.	.	.

Source: PubChem
